Data set [1] concerns MCF7. Briefly: Antiproliferative activity against human MCF7 cells after 48 hrs by SRB assay. Type of data set: functional, cell-based. A digest of the protocol:
(§1)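 Cells grown in RPMI with 10% fetal calf serum at 37 °C, 5% CO2, replated 24 h before use, >90% trypan blue viability. DMSO stocks (1 mg/ml) diluted in medium; 48 h exposure at 37 °C, triplicate wells, concentrations up to 250 µM. Fixed with cold TCA, SRB stained, dye solubilized in 10 mM Tris pH 10.5, A570. Percent inhibition calculated versus untreated cells after subtracting cell-free blanks.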
A general note: In SRB staining, fixed cells bind dye roughly in proportion to their protein.

Data set [2] is described as follows: Cytotoxicity against human MCF12A cells after 48 hrs by SRB assay. Type of data set: cell-based, MCF-12A. A digest of the protocol:
as §1

Data set [3] relates to CCRF-CEM. Kind of data set: Antiproliferative activity against human CEM cells after 48 hrs by SRB assay. Type of data set: functional, cell-based. A digest of the protocol:
as §1

In data set [4] the test system is MCF7. Kind of data set: Antiproliferative activity against human MCF7 cells at 250 uM after 48 hrs by SRB assay. Type of data set: functional, cell-based. Conditions: for inhibition at 250 µM: Homo sapiens, MCF7, 48 h; call rule not given here. In short, it runs like this:
as §1

The nature of data set [5]: Cytotoxicity against human MCF12A cells at 250 uM after 48 hrs by SRB assay. Type of data set: cell-based, MCF-12A. Conditions: read-out: INH. In short, it runs like this: as §1
Data set [6] has as its system CCRF-CEM. Briefly: Antiproliferative activity against human CEM cells at 250 uM after 48 hrs by SRB assay. Type of data set: functional. In short, it runs like this:
as §1

In data set [7] the test system is CCRF-CEM. Briefly: Cytotoxicity against human CEM cells assessed as late apoptotic/necrotic cells at 120 uM after 24 hrs by Annexin-V-FITC and porpidium iodide staining based flow cytometry. Type of data set: functional. In short, it runs like this:
(§2)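 CEM cells at 10⁶/ml incubated 24 h at 37 °C with 120 µM agent from fresh DMSO stocks. Cells then washed in ice-cold PBS and taken into binding buffer (10 mM HEPES, 140 mM NaCl, 2.5 mM CaCl2). Annexin V-FITC and PI were added for 15 min in the dark at ambient temperature. Flow cytometry read 520/620 nm, gated on forward scatter to remove debris, counting 10,000 cells. Three experiments.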

For data set [8], the system named is CCRF-CEM. Kind of data set: Cytotoxicity against human CEM cells assessed as early apoptotic cells at 120 uM after 24 hrs by Annexin-V-FITC and porpidium iodide staining based flow cytometry. Type of data set: functional. In short, it runs like this: as §2
(In general: A flow cytometer gives signals particle by particle.)

For data set [9], the system named is CCRF-CEM. Briefly: Cytotoxicity against human CEM cells assessed as viable cells at 120 uM after 24 hrs by Annexin-V-FITC and porpidium iodide staining based flow cytometry. Type of data set: functional. The note with it: read-out: Activity. A digest of the protocol:
as §2

Setting [10] is: Homo sapiens, MCF7, 48 h, read-out: IC50.
[11] abbreviates: Homo sapiens, MCF-12A, 48 h, read-out: IC50.
Where [12] appears, read: Homo sapiens, CCRF-CEM, 48 h, read-out: IC50.

For `COC(=O)C[C@H](O)[C@@H]1O[C@@H](c2ccccc2)[C@H](O)[C@@H]1O`, the IC50 entry (with MCF7 [1] (mcf7); in data set [2] (mcf-12a); with CCRF-CEM [3] (ccrf-cem)) was “Not Active” in each case. For the same compound, the inhibition at 250 µM in the data set on MCF7 [4] and in the data set on CCRF-CEM [6] was below 50% each time. Moreover, the cytotoxicity at 48 h, 250 µM in data set [5] was below 50%.

Take `COC(=O)C[C@H](O)[C@@H]1O[C@@H](c2ccccc2)[C@@H](O)[C@@H]1O`: the IC50 result (in the data set with MCF7 [1] (mcf7); in data set [2] (mcf-12a); in the data set with CCRF-CEM [3] (ccrf-cem)) was “Not Active” throughout. The inhibition at 250 µM in the data set with MCF7 [4] and in the data set on CCRF-CEM [6] was below 50% in each case. Moreover, the cytotoxicity at 48 h, 250 µM in data set [5] is below 50%.

Take `COC(=O)C[C@@H](O)[C@@H]1O[C@H](c2ccccc2)[C@@H](O)[C@@H]1O` (mixture of isomers): the concentration for half-maximal inhibition (IC50) result (in the data set on MCF7 [1] (mcf7); in data set [2] (mcf-12a); with CCRF-CEM [3] (ccrf-cem)) was “Not Active” in each case. Further, the inhibition at 250 µM in the data set with MCF7 [4] and in the data set with CCRF-CEM [6] was below 50% throughout. For the same compound, the cytotoxicity at 48 h, 250 µM in data set [5] is below 50%.

For `O=C1C=C[C@@H]2O[C@H](c3ccccc3)[C@@H](O)[C@@H]2O1` [ALTHOLACTONE], the half-inhibitory concentration (IC50) (in general, the concentration that inhibits the measured activity by half) was 124 µM in the data set on MCF7 [1] (setting [10]), 120 µM in [2] (setting [11]) and 19 µM with CCRF-CEM [3] (setting [12]). Also, the Activity was determined as 19% in the data set on CCRF-CEM [7] and 33% with CCRF-CEM [8]. The viability at 120 µM with CCRF-CEM [9] came out at 19%.

For the compound `COC(=O)C[C@H](O)[C@H]1O[C@@H](c2ccccc2)[C@H](O)[C@H]1O`, the IC50 result (in the data set with MCF7 [1] (mcf7); in [2] (mcf-12a); in the data set with CCRF-CEM [3] (ccrf-cem)) was “Not Active” throughout. Further, the inhibition at 250 µM in the data set on MCF7 [4] and with CCRF-CEM [6] was below 50% in each case. Further, in data set [5], the cytotoxicity at 48 h, 250 µM is below 50%.

For the compound `O=C1C=C[C@H]2O[C@@H](c3ccccc3)[C@H](O)[C@H]2O1` [ENT-ALTHOLACTONE], the half-maximal inhibitory concentration (IC50) is 100 µM in the data set on MCF7 [1] (setting [10]), 110 µM in data set [2] (setting [11]) and 24 µM in the data set with CCRF-CEM [3] (setting [12]). The Activity in the data set with CCRF-CEM [7] was 40%; in the data set with CCRF-CEM [8], 10%. Also, the viability at 120 µM in the data set on CCRF-CEM [9] is 19%.

In the case of `O=C1C[C@@H](O)[C@@H]2O[C@H](c3ccccc3)[C@@H](O)[C@@H]2O1`, the IC50 entry (in the data set on MCF7 [1] (mcf7); in data set [2] (mcf-12a); in the data set on CCRF-CEM [3] (ccrf-cem)) was “Not Active” each time. Further, the Inhibition – broadly, the drop in the measured response relative to a control, in per cent – in the data set with MCF7 [4] (mcf7) was below 50%. Moreover, in data set [5], the cytotoxicity at 48 h, 250 µM is below 50%. Also, the inhibition (in general, the change of the read-out against control, counted positive when it falls) at 250 µM in the data set with CCRF-CEM [6] was below 50%.

These data come from ChEMBL document CHEMBL1159063, “Apoptotic activities in closely related styryllactone stereoisomers toward human tumor cell lines: Investigation of synergism of styryllactone-induced apoptosis with TRAIL” (Bioorg Med Chem, 2010).
